Assays:
Type in all cases: functional
EKVX [1] = test: Growth inhibition of human EKVX cells incubated for 48 hrs by sulforhodamine B assay
Summary of the method: (§1)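 NCI-60 five-dose mode: five tenfold dilutions (0.01, 0.1, 1, 10, 100 µM) are applied for 48 h to cells in RPMI 1640 with 5% FBS at 37 °C. Endpoint is TCA fixation with sulforhodamine B read at 515 nm. % growth comes from the 0 h and control absorbances. GI50 is the concentration giving a 50% reduction in net cell growth.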

SK-MEL-28 = test: Growth inhibition of human SK-MEL-28 cells incubated for 48 hrs by sulforhodamine B assay; details: SK-MEL-28, 48 h
Summary of the method: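 NCI-60 five-dose SRB assay. Cells were exposed for 48 h to tenfold dilutions of 0.01, 0.1, 1, 10 and 100 µM, in RPMI 1640 with 5% FBS. Plates fixed with TCA at the time of drug addition served as the time-zero reference. GI50 is the concentration giving a 50% reduction in net growth. TGI is total growth inhibition. LC50 is a net 50% loss of the initial cells.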

MDA-MB-231 [2] = test: Growth inhibition of human MDA-MB-231 cells incubated for 48 hrs by sulforhodamine B assay; details: MDA-MB-231, 48 h
Summary of the method: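 NCI-60 five-dose SRB assay in RPMI 1640 with 5% FBS, 37 °C, 5% CO2. Compound given at five tenfold dilutions, 0.01–100 µM, for 48 h. Adherent cells fixed with TCA, suspension cells with 16% final TCA. Bound SRB read at 515 nm and growth calculated against time-zero and untreated controls. GI50 taken from dose–response curves as the concentration giving a 50% decrease in net cell growth.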

LOX IMVI = test: Growth inhibition of human LOXIMVI cells assessed as cell viability at 100 uM incubated for 48 hrs by sulforhodamine B assay; details: read-out: Activity
U-251 = test: Growth inhibition of human U251 cells assessed as cell viability at 100 uM incubated for 48 hrs by sulforhodamine B assay; details: U-251, 48 h, read-out: Activity
Hs-578T [3] = test: Growth inhibition of human Hs 578T cells assessed as cell viability at 1 uM incubated for 48 hrs by sulforhodamine B assay; details: read-out: Activity
IGROV-1 [4] = test: Growth inhibition of human IGROV1 cells assessed as cell viability at 1 uM incubated for 48 hrs by sulforhodamine B assay; details: IGROV-1, 48 h, read-out: Activity
HCT-15 [5] = test: Growth inhibition of human HCT15 cells assessed as cell viability at 1 uM incubated for 48 hrs by sulforhodamine B assay; details: HCT-15, 48 h, read-out: Activity
NCI-H322M = test: Growth inhibition of human NCI-H322M cells assessed as cell viability at 1 uM incubated for 48 hrs by sulforhodamine B assay; details: read-out: Activity
K562 = test: Growth inhibition of human K562 cells assessed as cell viability at 1 uM incubated for 48 hrs by sulforhodamine B assay; details: K562, 48 h, read-out: Activity
MDA-MB-468 [6] = test: Growth inhibition of human MDA-MB-468 cells assessed as cell viability at 0.1 uM incubated for 48 hrs by sulforhodamine B assay; details: MDA-MB-468, 48 h, read-out: Activity
MDA-MB-231 [7] = test: Growth inhibition of human MDA-MB-231 cells assessed as cell viability at 0.1 uM incubated for 48 hrs by sulforhodamine B assay; details: MDA-MB-231, 48 h, read-out: Activity
CAKI-1 = test: Growth inhibition of human Caki1 cells assessed as cell viability at 0.1 uM incubated for 48 hrs by sulforhodamine B assay; details: CAKI-1, 48 h, read-out: Activity
IGROV-1 [8] = test: Growth inhibition of human IGROV1 cells assessed as cell viability at 0.1 uM incubated for 48 hrs by sulforhodamine B assay; details: IGROV-1, 48 h, read-out: Activity
UACC-257 = test: Growth inhibition of human UACC257 cells assessed as cell viability at 0.1 uM incubated for 48 hrs by sulforhodamine B assay; details: UACC-257, 48 h, read-out: Activity
SW-620 = test: Growth inhibition of human SW620 cells assessed as cell viability at 0.1 uM incubated for 48 hrs by sulforhodamine B assay; details: SW-620, 48 h, read-out: Activity
COLO 205 = test: Growth inhibition of human COLO205 cells assessed as cell viability at 0.1 uM incubated for 48 hrs by sulforhodamine B assay; details: COLO 205, 48 h, read-out: Activity
HOP-62 = test: Growth inhibition of human HOP62 cells assessed as cell viability at 0.1 uM incubated for 48 hrs by sulforhodamine B assay; details: HOP-62, 48 h, read-out: Activity
MDA-MB-468 [9] = test: Growth inhibition of human MDA-MB-468 cells assessed as cell viability at 0.001 uM incubated for 48 hrs by sulforhodamine B assay relative to control; details: MDA-MB-468, 48 h, read-out: Activity
SK-MEL-5 = test: Growth inhibition of human SK-MEL-5 cells assessed as cell viability at 0.001 uM incubated for 48 hrs by sulforhodamine B assay relative to control; details: SK-MEL-5, 48 h, read-out: Activity
MDA-MB-435 = test: Growth inhibition of human MDA-MB-435 cells assessed as cell viability at 0.001 uM incubated for 48 hrs by sulforhodamine B assay relative to control; details: MDA-MB-435, 48 h, read-out: Activity
M14 = test: Growth inhibition of human M14 cells assessed as cell viability at 0.001 uM incubated for 48 hrs by sulforhodamine B assay relative to control; details: M14, 48 h, read-out: Activity
SNB-75 = test: Growth inhibition of human SNB75 cells assessed as cell viability at 0.001 uM incubated for 48 hrs by sulforhodamine B assay relative to control; details: SNB-75, 48 h, read-out: Activity
HCT-15 [10] = test: Growth inhibition of human HCT15 cells assessed as cell viability at 0.001 uM incubated for 48 hrs by sulforhodamine B assay relative to control; details: HCT-15, 48 h, read-out: Activity
EKVX [11] = test: Growth inhibition of human EKVX cells assessed as cell viability at 0.001 uM incubated for 48 hrs by sulforhodamine B assay relative to control; details: read-out: Activity
A498 = test: Growth inhibition of human A498 cells assessed as cell viability at 100 uM incubated for 48 hrs by sulforhodamine B assay; details: A498, 48 h, read-out: Activity; summary of the method: as §1
Hs-578T [12] = test: Growth inhibition of human Hs 578T cells assessed as cell viability at 100 uM incubated for 48 hrs by sulforhodamine B assay; details: read-out: Activity

Q: `CC1=C(C(=O)OCc2ccccc2)C(c2ccc3c(c2)OCO3)n2c(nc3ccccc32)N1` (racemic) was tested. Which GI50 (EKVX [1]; read-out: GI50) did it give?
A: The GI50 was 0.69 µM.

Q: And the LC50 (EKVX [1]; read-out: LC50)?
A: Its LC50 is over 100 µM.

Q: And the TGI (EKVX [1]; read-out: TGI)?
A: Its TGI is over 100 µM.

Q: And the GI50 (EKVX [1]; read-out: pGI50 (converted))?
A: Its GI50 is 0.692 µM.

Q: And the LC50 (EKVX [1]; read-out: pLC50 (converted))?
A: Its LC50 is over 100 µM.

Q: What about the TGI (EKVX [1]; read-out: pTGI) of the same compound?
A: Its TGI is over 100 µM.

Q: And the GI50 (SK-MEL-28; read-out: GI50)?
A: Its GI50 is over 100 µM.

Q: What about the LC50 (SK-MEL-28; read-out: LC50) of the same compound?
A: Its LC50 is over 100 µM.

Q: And the TGI (SK-MEL-28; read-out: TGI)?
A: The TGI was over 100 µM.

Q: And the GI50 (SK-MEL-28; read-out: pGI50 (converted))?
A: Its GI50 is over 100 µM.

Q: What about the LC50 (SK-MEL-28; read-out: pLC50 (converted)) of the same compound?
A: Its LC50 is over 100 µM.

Q: What about the TGI (SK-MEL-28; read-out: pTGI) of the same compound?
A: Its TGI is over 100 µM.

Q: What about the GI50 (MDA-MB-231 [2]; read-out: GI50) of the same compound?
A: The GI50 was 85.7 µM.

Q: What about the CC50 (MDA-MB-231 [2]; read-out: LC50 (the source's name)) of the same compound?
A: Its CC50 is over 100 µM.

Q: What about the TGI (MDA-MB-231 [2]; read-out: TGI) of the same compound?
A: Its TGI is over 100 µM.

Q: And the GI50 (MDA-MB-231 [2]; read-out: pGI50 (converted))?
A: Its GI50 is 85.1 µM.

Q: And the CC50 (MDA-MB-231 [2]; read-out: pLC50 (the source's name) (converted))?
A: Its CC50 is over 100 µM.

Q: What about the TGI (MDA-MB-231 [2]; read-out: pTGI) of the same compound?
A: The TGI was over 100 µM.

Q: What about the viability at 100 µM (LOX IMVI) of the same compound?
A: Its viability at 100 µM is 32%.

Q: What about the viability at 100 µM (U-251) of the same compound?
A: Its viability at 100 µM is 3%.

Q: And the viability at 1 µM (Hs-578T [3])?
A: Its viability at 1 µM is 5%.

Q: What about the viability at 1 µM (IGROV-1 [4]) of the same compound?
A: Its viability at 1 µM is 39%.

Q: What about the viability at 1 µM (HCT-15 [5]) of the same compound?
A: The viability at 1 µM was 25%.

Q: What about the viability at 1 µM (NCI-H322M) of the same compound?
A: The viability at 1 µM was 48%.

Q: And the viability at 1 µM (K562)?
A: Its viability at 1 µM is 23%.

Q: And the viability at 0.1 µM (MDA-MB-468 [6])?
A: Its viability at 0.1 µM is 94%.

Q: And the viability at 0.1 µM (MDA-MB-231 [7])?
A: Its viability at 0.1 µM is 98%.

Q: And the viability at 0.1 µM (CAKI-1)?
A: Its viability at 0.1 µM is 74%.

Q: And the viability at 0.1 µM (IGROV-1 [8])?
A: The viability at 0.1 µM was 93%.

Q: What about the viability at 0.1 µM (UACC-257) of the same compound?
A: Its viability at 0.1 µM is 91%.

Q: And the viability at 0.1 µM (SW-620)?
A: The viability at 0.1 µM was 89%.

Q: What about the viability at 0.1 µM (COLO 205) of the same compound?
A: The viability at 0.1 µM was 101%.

Q: What about the viability at 0.1 µM (HOP-62) of the same compound?
A: Its viability at 0.1 µM is 96%.

Q: And the viability at 0.001 µM (MDA-MB-468 [9])?
A: Its viability at 0.001 µM is 90%.

Q: What about the viability at 0.001 µM (SK-MEL-5) of the same compound?
A: Its viability at 0.001 µM is 98%.

Q: And the viability at 0.001 µM (MDA-MB-435)?
A: Its viability at 0.001 µM is 93%.

Q: What about the viability at 0.001 µM (M14) of the same compound?
A: Its viability at 0.001 µM is 93%.

Q: What about the viability at 0.001 µM (SNB-75) of the same compound?
A: The viability at 0.001 µM was 61%.

Q: What about the viability at 0.001 µM (HCT-15 [10]) of the same compound?
A: Its viability at 0.001 µM is 92%.

Q: And the viability at 0.001 µM (EKVX [11])?
A: The viability at 0.001 µM was 91%.

Q: And the viability at 100 µM (A498)?
A: The viability at 100 µM was 37%.

Q: And the viability at 100 µM (Hs-578T [12])?
A: Its viability at 100 µM is -24%.
